Measurements as given in ChEMBL document CHEMBL1143280, “Discovery and optimization of imidazo[1,2-a]pyridine inhibitors of insulin-like growth factor-1 receptor (IGF-1R)” (Bioorg Med Chem Lett, 2009).

How the values were obtained:
[1] = biological target: T1, Insulin receptor (Homo sapiens, UniProt P06213); assay: Inhibition of GST-tagged insulin receptor expressed in baculovirus by time-resolved fluorescence assay
Summary of the method: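 GST-tagged IR intracellular domain (aa 979–1382), baculovirus-expressed, activated at 2.7 µM with 2 mM ATP in 50 mM Hepes pH 7.5, 10 mM MgCl2, BSA. Phosphopeptide by TRF with streptavidin-allophycocyanin and Eu-anti-phosphotyrosine. n ≥ 2.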

[2] = biological target: Epidermal growth factor receptor (Homo sapiens, UniProt P00533); assay: Inhibition of EGFR
[3] = biological target: Receptor tyrosine-protein kinase erbB-4 (Homo sapiens, UniProt Q15303); assay: Inhibition of ErbB4
[4] = biological target: Receptor tyrosine-protein kinase erbB-2 (Homo sapiens, UniProt P04626); assay: Inhibition of ErbB2
[5] = biological target: Serine/threonine-protein kinase B-raf (Homo sapiens, UniProt P15056, V600E); assay: Inhibition of B-raf V600E mutant
[6] = biological target: Aurora kinase B (Homo sapiens, UniProt Q96GD4); assay: Inhibition of Aurora B
[7] = biological target: Mitogen-activated protein kinase 14 (Homo sapiens, UniProt Q16539); assay: Inhibition of p38alpha
[8] = biological target: T2, Aurora kinase A (Homo sapiens, UniProt O14965); assay: Inhibition of Aurora A
T2 sequence (O14965 whole entry): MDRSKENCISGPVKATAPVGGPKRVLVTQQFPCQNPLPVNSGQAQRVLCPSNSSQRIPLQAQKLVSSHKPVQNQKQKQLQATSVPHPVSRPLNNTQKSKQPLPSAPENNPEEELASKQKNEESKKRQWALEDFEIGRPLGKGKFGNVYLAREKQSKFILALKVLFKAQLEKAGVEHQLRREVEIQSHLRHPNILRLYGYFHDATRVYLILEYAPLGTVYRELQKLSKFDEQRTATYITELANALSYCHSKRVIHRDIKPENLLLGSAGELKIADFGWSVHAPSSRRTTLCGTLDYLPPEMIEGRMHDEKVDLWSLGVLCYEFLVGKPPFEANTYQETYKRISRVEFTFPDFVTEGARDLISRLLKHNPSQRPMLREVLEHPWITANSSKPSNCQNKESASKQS

[9] = biological target: Tyrosine-protein kinase Lck (Homo sapiens, UniProt P06239); assay: Inhibition of LCK
[10] = biological target: T1, Insulin receptor; assay: Inhibition of human insulin receptor autophosphorylation in transfected mouse NIH3T3 cells; format: cell-based
Summary of the method: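 NIH-3T3 cells expressing human IR were grown on collagen-coated plates for 24 h, then given inhibitor or DMSO. After 2 h they were stimulated with bovine insulin for 15 min and lysed in RIPA. Lysates were captured overnight at 4 °C on anti-IRβ plates. Phospho-IR was detected by Eu-phosphotyrosine antibody time-resolved fluorescence (340/615 nm), and total IR by anti-IR. IC50 was taken from the phospho/total ratio curves.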

[11] = Antiproliferative activity against human NCI-H929 cells after 72 hrs by Celltiter assay; format: functional, cell-based; conditions: NCI-H929, 72 h
Summary of the method: (§1)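 Cells seeded in 96-well dishes and incubated overnight at 37 °C, then exposed to a range of inhibitor concentrations for 72 h. Proliferation read by CellTiter-Glo luminescence per manufacturer's protocol. IC50 from 4-parameter curve fit.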

[12] = test system: LP-1; assay: Antiproliferative activity against human LP-1 cells after 72 hrs by Celltiter assay; format: functional, cell-based; conditions: LP-1, 72 h; summary of the method: as §1
[13] = Antiproliferative activity against human TC71 cells after 72 hrs by Celltiter assay; format: functional, cell-based; conditions: TC-71, 72 h; summary of the method: as §1
[14] = Antiproliferative activity against human SK-ES cells after 72 hrs by Celltiter assay; format: functional, cell-based; summary of the method: as §1
[15] = test system: COLO 205; assay: Antiproliferative activity against human COLO205 cells after 72 hrs by Celltiter assay; format: functional, cell-based; conditions: COLO 205, 72 h; summary of the method: as §1
[16] = test system: A549; assay: Antiproliferative activity against human A549 cells after 72 hrs by Celltiter assay; format: functional, cell-based; conditions: A549, 72 h; summary of the method: as §1
[17] = test system: HFF; assay: Antiproliferative activity against HFF cells after 72 hrs by Celltiter assay; format: cell-based; conditions: Homo sapiens; summary of the method: as §1
[18] = biological target: T3, Insulin-like growth factor 1 receptor (Homo sapiens, UniProt P08069); assay: Binding affinity to IGF1R by liquid scintillation counting; conditions: read-out: Ki(app)
Summary of the method: (§2)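 Activated IGF-1R or IR kinase domains (pre-activated at 500 nM with 1 mM ATP for 30 min in pH 7.2 Hepes/MgCl2/BSA buffer with phosphatase inhibitors) were used at 0.5 nM final. Enzyme and ATP were pre-incubated with inhibitor for 6 h. […] Product was filter-captured and scintillation-counted. IC50 was converted to apparent Ki by Cheng–Prusoff.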

[19] = biological target: T1, Insulin receptor; assay: Binding affinity to insulin receptor by liquid scintillation counting; conditions: read-out: Ki(app); summary of the method: as §2
[20] = Clearance in Sprague-Dawley rat at 3 mg/kg, po; format: ADME, organism-based; design: dose 3 mg/kg, route oral; conditions: in vivo
Summary of the method: (§3)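 Compound given as solution in 1.0% DMSO, 20% Captisol in saline (IV) or water (PO); dog PO given as partial suspension. IV doses 0.6–1.3 mg/kg, PO 2.1–7.2 mg/kg by species. Male Sprague–Dawley rats, male beagle dogs, male cynomolgus monkeys. Data over 0–24 h; dose-normalized AUC as ng h/mL/(mg/kg).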

[21] = test system: Rattus norvegicus; assay: Volume of distribution at steady state in Sprague-Dawley rat at 3 mg/kg, po; format: ADME, organism-based; design: dose 3 mg/kg, route oral; conditions: in vivo; summary of the method: as §3
[22] = test system: Rattus norvegicus; assay: Dose normalized AUC in Sprague-Dawley rat at 3 mg/kg, po; format: ADME, organism-based; design: dose 3 mg/kg, route oral; conditions: in vivo; summary of the method: as §3
[23] = Oral bioavailability in Sprague-Dawley rat at 3 mg/kg; format: ADME, organism-based; conditions: in vivo; summary of the method: as §3
[24] = Clearance in Beagle dog at 7.2 mg/kg, po; format: ADME, organism-based, Canis lupus familiaris; design: dose 7.2 mg/kg, route oral; conditions: in vivo; summary of the method: as §3
[25] = test system: Canis familiaris; assay: Volume of distribution at steady state in Beagle dog at 7.2 mg/kg, po; format: ADME, organism-based, Canis lupus familiaris; design: dose 7.2 mg/kg, route oral; conditions: in vivo; summary of the method: as §3
[26] = test system: Canis familiaris; assay: Dose normalized AUC in Beagle dog at 7.2 mg/kg, po; format: ADME, organism-based, Canis lupus familiaris; design: dose 7.2 mg/kg, route oral; conditions: in vivo; summary of the method: as §3
[27] = Oral bioavailability in Beagle dog at 7.2 mg/kg; format: ADME, organism-based, Canis lupus familiaris; conditions: in vivo; summary of the method: as §3
[28] = Clearance in cynomolgus monkey at 2.1 mg/kg, po; format: ADME, organism-based, Macaca fascicularis; design: dose 2.1 mg/kg, route oral; conditions: in vivo; summary of the method: as §3
[29] = test system: Cynomolgus monkey; assay: Volume of distribution at steady state in cynomolgus monkey at 2.1 mg/kg, po; format: ADME, organism-based, Macaca fascicularis; design: dose 2.1 mg/kg, route oral; conditions: in vivo; summary of the method: as §3
[30] = test system: Cynomolgus monkey; assay: Dose normalized AUC in cynomolgus monkey at 2.1 mg/kg, po; format: ADME, organism-based, Macaca fascicularis; design: dose 2.1 mg/kg, route oral; conditions: in vivo; summary of the method: as §3
[31] = Oral bioavailability in cynomolgus monkey at 2.1 mg/kg; format: ADME, organism-based, Macaca fascicularis; conditions: in vivo; summary of the method: as §3
[32] = biological target: T3, Insulin-like growth factor 1 receptor; assay: Inhibition of GST-tagged IGF1R (957-1367) expressed in baculovirus by time-resolved fluorescence assay
[33] = biological target: T3, Insulin-like growth factor 1 receptor; assay: Inhibition of human IGF1R autophosphorylation in transfected mouse NIH3T3 cells; format: cell-based
[34] = test system: Mus musculus; assay: Dose normalized AUC (0 to 6 hrs) in po dosed mouse; format: ADME, organism-based; design: time < 6 hr, route oral; conditions: in vivo
Summary of the method: (§4)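 Oral dosing in mice; dose-normalized AUC in ng h/mL/(mg/kg) calculated over 0–6 h.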

[35] = test system: Mus musculus; assay: Dose normalized AUC (0 to 6 hrs) in mouse at 7.3 mg/kg, po; format: ADME, organism-based; design: time < 6 hr, dose 7.3 mg/kg, route oral; conditions: in vivo; summary of the method: as §4
[36] = Clearance in po dosed mouse; format: ADME, organism-based; conditions: in vivo

T3 sequence (P08069 31-736 limits assumed): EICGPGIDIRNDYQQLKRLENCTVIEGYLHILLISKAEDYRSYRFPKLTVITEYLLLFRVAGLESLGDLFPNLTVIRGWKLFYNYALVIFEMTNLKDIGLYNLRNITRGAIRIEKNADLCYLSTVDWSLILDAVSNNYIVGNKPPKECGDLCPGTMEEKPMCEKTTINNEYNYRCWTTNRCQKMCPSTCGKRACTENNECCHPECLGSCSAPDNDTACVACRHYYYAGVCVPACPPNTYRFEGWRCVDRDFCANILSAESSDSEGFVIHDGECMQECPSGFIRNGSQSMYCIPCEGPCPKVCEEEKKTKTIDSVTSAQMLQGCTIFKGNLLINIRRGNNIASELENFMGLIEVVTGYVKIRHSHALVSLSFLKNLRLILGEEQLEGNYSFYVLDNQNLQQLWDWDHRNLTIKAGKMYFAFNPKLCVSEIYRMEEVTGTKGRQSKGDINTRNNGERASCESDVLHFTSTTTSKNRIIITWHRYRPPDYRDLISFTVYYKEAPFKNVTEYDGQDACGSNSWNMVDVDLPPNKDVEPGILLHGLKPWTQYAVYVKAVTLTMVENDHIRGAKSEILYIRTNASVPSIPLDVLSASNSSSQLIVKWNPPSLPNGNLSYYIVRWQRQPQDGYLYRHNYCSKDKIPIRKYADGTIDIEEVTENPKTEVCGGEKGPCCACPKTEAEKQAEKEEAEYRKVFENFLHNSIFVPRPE
T3 sequence (P08069 741-1367 limits assumed): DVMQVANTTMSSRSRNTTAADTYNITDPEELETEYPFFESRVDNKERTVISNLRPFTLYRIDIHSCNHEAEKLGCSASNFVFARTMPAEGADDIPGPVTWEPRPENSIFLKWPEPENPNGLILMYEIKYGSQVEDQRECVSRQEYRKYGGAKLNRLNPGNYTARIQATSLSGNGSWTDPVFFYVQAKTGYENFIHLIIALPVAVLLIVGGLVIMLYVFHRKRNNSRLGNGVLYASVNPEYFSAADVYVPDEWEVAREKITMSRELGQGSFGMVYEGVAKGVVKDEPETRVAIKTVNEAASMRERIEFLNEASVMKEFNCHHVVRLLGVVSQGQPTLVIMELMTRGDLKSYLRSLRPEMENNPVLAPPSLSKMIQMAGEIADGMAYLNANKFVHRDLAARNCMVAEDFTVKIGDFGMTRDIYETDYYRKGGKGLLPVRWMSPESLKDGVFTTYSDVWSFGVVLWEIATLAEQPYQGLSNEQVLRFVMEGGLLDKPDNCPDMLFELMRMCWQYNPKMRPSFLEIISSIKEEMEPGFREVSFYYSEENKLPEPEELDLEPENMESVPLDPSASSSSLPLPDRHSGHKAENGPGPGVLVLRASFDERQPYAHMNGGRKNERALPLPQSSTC
T1 sequence (P06213 28-758 limits assumed): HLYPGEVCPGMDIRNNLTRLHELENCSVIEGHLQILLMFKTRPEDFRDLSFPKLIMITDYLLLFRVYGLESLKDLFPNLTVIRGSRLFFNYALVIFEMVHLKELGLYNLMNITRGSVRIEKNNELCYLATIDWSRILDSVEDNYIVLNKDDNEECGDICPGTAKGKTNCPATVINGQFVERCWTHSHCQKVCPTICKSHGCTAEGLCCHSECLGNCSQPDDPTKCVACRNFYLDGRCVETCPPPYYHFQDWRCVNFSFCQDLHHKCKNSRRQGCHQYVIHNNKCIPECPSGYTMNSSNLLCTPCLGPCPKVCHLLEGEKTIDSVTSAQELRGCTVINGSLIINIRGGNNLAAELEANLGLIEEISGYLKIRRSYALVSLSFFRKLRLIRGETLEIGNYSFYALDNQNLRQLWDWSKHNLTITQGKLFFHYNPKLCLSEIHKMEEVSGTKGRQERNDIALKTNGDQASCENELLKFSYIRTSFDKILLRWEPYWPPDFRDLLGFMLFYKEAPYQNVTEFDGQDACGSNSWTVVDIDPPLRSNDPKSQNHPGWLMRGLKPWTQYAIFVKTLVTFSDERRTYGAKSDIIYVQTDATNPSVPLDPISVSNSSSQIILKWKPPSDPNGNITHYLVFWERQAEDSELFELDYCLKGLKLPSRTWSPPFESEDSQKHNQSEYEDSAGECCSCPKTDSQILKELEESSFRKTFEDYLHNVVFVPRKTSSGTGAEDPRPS
T1 sequence (P06213 763-1382 limits assumed): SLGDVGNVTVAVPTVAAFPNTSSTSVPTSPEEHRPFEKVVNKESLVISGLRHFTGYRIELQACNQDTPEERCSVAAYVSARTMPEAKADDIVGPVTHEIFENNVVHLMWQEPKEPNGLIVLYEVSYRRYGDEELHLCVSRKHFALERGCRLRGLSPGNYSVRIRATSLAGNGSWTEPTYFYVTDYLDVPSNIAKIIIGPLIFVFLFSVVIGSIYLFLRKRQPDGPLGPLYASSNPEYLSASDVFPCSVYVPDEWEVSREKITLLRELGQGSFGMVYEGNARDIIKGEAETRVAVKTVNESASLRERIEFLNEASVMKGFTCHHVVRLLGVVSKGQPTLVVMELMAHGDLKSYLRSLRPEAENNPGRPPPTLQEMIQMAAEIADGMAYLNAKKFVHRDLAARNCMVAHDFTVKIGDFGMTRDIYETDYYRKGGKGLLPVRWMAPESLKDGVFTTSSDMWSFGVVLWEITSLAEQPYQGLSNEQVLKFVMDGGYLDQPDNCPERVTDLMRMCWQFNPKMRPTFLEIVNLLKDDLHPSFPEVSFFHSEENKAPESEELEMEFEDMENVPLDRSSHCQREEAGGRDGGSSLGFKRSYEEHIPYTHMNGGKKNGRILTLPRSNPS
Sequence of Receptor tyrosine-protein kinase erbB-2 (P04626 whole entry): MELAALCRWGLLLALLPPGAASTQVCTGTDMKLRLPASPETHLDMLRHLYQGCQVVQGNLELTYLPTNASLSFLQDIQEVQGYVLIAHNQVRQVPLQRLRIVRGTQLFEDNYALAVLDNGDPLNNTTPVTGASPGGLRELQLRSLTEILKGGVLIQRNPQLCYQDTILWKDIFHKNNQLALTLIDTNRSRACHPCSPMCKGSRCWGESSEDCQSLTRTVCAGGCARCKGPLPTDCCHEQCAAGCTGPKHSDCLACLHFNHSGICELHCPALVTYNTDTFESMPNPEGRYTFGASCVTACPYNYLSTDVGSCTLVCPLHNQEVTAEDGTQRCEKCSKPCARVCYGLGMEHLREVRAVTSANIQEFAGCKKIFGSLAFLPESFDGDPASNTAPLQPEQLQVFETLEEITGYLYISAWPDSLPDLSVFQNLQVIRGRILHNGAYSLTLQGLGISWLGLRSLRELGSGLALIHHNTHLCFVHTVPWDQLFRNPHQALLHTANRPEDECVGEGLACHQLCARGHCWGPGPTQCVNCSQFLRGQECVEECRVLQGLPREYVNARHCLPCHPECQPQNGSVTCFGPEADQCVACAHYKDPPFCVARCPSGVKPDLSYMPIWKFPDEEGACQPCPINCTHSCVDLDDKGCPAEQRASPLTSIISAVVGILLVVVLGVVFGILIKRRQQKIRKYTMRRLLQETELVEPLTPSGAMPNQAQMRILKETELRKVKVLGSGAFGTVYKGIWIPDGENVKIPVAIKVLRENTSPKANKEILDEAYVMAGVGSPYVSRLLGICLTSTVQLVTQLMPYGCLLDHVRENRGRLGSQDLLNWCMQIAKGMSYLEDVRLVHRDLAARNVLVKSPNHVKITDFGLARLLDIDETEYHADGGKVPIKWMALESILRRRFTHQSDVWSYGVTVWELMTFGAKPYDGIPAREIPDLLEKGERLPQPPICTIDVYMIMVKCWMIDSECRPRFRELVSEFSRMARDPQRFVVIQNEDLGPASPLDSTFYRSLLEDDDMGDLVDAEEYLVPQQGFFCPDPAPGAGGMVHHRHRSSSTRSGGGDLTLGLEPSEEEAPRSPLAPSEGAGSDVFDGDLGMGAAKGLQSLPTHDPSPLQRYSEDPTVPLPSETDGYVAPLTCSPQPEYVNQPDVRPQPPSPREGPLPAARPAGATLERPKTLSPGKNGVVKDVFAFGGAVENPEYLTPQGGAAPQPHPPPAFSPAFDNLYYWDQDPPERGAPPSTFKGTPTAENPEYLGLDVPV
Sequence of Aurora kinase B (Q96GD4 whole entry): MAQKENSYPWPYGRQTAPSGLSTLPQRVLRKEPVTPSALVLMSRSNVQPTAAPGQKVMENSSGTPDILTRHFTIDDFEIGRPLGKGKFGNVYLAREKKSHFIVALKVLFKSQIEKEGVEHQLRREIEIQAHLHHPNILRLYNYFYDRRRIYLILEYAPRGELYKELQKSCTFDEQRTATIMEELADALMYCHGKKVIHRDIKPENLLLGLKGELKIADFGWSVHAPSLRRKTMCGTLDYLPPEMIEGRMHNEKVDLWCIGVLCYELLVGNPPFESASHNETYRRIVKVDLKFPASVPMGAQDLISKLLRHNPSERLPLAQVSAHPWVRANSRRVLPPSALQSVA
Sequence of Tyrosine-protein kinase Lck (P06239 whole entry): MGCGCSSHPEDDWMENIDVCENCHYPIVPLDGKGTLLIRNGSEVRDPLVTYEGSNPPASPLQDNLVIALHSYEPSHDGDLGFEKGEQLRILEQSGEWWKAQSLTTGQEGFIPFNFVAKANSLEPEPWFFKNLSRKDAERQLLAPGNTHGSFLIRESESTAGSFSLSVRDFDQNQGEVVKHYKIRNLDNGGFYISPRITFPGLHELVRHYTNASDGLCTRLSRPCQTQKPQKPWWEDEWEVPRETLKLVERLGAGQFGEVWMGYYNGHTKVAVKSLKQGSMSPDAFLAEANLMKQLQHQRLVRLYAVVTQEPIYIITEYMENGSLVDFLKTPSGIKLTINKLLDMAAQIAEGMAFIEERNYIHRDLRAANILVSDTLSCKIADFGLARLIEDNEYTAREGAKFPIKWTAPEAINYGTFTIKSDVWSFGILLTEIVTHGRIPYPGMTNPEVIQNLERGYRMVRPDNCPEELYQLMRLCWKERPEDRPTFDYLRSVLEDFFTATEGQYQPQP

SMILES | IC50 [1] | IC50 [2] | IC50 [3] | IC50 [4] | IC50 [5] | IC50 [6] | IC50 [7] | IC50 [8] | IC50 [9] | Ki [18] | Ki [19] | IC50 [32] | IC50 [33] | AUC [34] | CL/F [36] | further results
CCc1cc(Nc2nccc(-c3c(-c4ccc(OC)c(C(=O)Nc5c(F)cccc5F)c4)nc4ccccn34)n2)c(OC)cc1N1CCC(N2CCN(S(C)(=O)=O)CC2)CC1 | 25 nM | > 10000 nM | > 25000 nM | > 10000 nM | > 2000 nM | 4500 nM | 11000 nM | > 1500 nM | > 3000 nM | 1.6 nM | 1.3 nM | 27 nM | 22 nM | – | – | IC50 [10]: 19 nM; IC50 [11]: 81 nM; IC50 [12]: 104 nM; IC50 [13]: 35 nM; IC50 [14]: 61 nM; IC50 [15]: 124 nM; IC50 [16]: > 20000 nM; IC50 [17]: > 20000 nM; CL/F [20]: 5.8 mL/min/kg; Vdss [21]: 7.5 L/kg; AUC [22]: 1220 ng·h/mL; bioavailability [23]: 63%; CL/F [24]: 8.7 mL/min/kg; Vdss [25]: 4.7 L/kg; AUC [26]: 870 ng·h/mL; bioavailability [27]: 47%; CL/F [28]: 13.9 mL/min/kg; Vdss [29]: 9.8 L/kg; AUC [30]: 1070 ng·h/mL; bioavailability [31]: 97%
COc1cc(N2CCC(N3CCCC3)CC2)ccc1Nc1nccc(-c2c(-c3cccc(C(=O)Nc4c(F)cccc4F)c3)nc3ccccn23)n1 | – | – | – | – | – | – | – | – | – | – | – | 2 nM | 38 nM | 121 ng·h/mL | – | –
COc1cc(N2CCC(N3CCOCC3)CC2)ccc1Nc1nccc(-c2c(-c3cccc(C(=O)Nc4c(F)cccc4F)c3)nc3ccccn23)n1 | – | – | – | – | – | – | – | – | – | – | – | 2 nM | 41 nM | 276 ng·h/mL | – | –
COc1cc(N2CCC(N3CCCCC3)CC2)ccc1Nc1nccc(-c2c(-c3cccc(C(=O)Nc4c(F)cccc4F)c3)nc3ccccn23)n1 | – | – | – | – | – | – | – | – | – | – | – | 2 nM | 38 nM | – | 13.4 mL/min/kg | AUC [35]: 239 ng·h/mL
COc1cc(N2CCC(N3CCN(S(C)(=O)=O)CC3)CC2)ccc1Nc1nccc(-c2c(-c3cccc(C(=O)Nc4c(F)cccc4F)c3)nc3ccccn23)n1 | 5 nM | 57 nM | 74 nM | 72 nM | 80 nM | 200 nM | 440 nM | 1600 nM | 1200 nM | 5.2 nM | 2.2 nM | 5 nM | 36 nM | 1060 ng·h/mL | 13.6 mL/min/kg | –
COc1cc(N2CCC(N3CC[C@@H](F)C3)CC2)ccc1Nc1nccc(-c2c(-c3cccc(C(=O)Nc4c(F)cccc4F)c3)nc3ccccn23)n1 | – | – | – | – | – | – | – | – | – | – | – | 2 nM | 40 nM | 494 ng·h/mL | – | –
